Test results reported in ChEMBL document CHEMBL5236549, “Discovery of 2-Sulfinyl-Diazabicyclooctane Derivatives, Potential Oral β-Lactamase Inhibitors for Infections Caused by Serine β-Lactamase-Producing Enterobacterales” (J Med Chem, 2021).

Legend:
[1] = Stability of the compound in phosphate buffer at pH 7.0 assessed as parent compound remaining at 40 degreeC measured after 16 hrs; type: physicochemical; details: read-out: Stability
How it was run: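 Compound held in pH 7.0 phosphate buffer at 40 °C for 16 h; amount remaining reported as %.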

[2] = Cmax in rat at 5 mg/kg,po by LC/MS/MS analysis; type: ADME, organism-based; design: dose 5 mg/kg, route po; details: in vivo
How it was run: (§1)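 Plasma of the parent acid measured by LC/MS/MS (methanol precipitation, positive ESI, external standard); oral values follow prodrug dosing (rat fed, dog and monkey fasted). AUC from 0 h to last time point by linear trapezoid; F from oral AUC versus iv AUC of the parent. N = 2 (rat, dog), N = 3 (monkey, mouse).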

[3] = AUC in rat at 5 mg/kg,po by LC/MS/MS analysis; type: ADME, organism-based; design: dose 5 mg/kg, route po; details: in vivo; how it was run: as §1
[4] = Tmax in rat at 5 mg/kg,po by LC/MS/MS analysis; type: ADME, organism-based; details: in vivo
[5] = Oral bioavailability in rat at 5 mg/kg by LC/MS/MS analysis; type: ADME, organism-based; details: in vivo; how it was run: as §1
[6] = Cmax in dog at 10 mg/kg,po by LC/MS/MS analysis; type: ADME, organism-based, Canis lupus familiaris; design: dose 10 mg/kg, route po; details: in vivo; how it was run: as §1
[7] = AUC in dog at 10 mg/kg,po by LC/MS/MS analysis; type: ADME, organism-based, Canis lupus familiaris; design: dose 10 mg/kg, route po; details: in vivo; how it was run: as §1
[8] = Tmax in dog at 10 mg/kg,po by LC/MS/MS analysis; type: ADME, organism-based, Canis lupus familiaris; details: in vivo
[9] = Oral bioavailability in dog at 10 mg/kg by LC/MS/MS analysis; type: ADME, organism-based, Canis lupus familiaris; details: in vivo; how it was run: as §1
[10] = Cmax in monkey at 10 mg/kg,po by LC/MS/MS analysis; type: ADME, organism-based, Macaca mulatta; design: dose 10 mg/kg, route po; details: rhesus monkey, in vivo; how it was run: as §1
[11] = AUC in monkey at 10 mg/kg,po by LC/MS/MS analysis; type: ADME, organism-based, Macaca mulatta; design: dose 10 mg/kg, route po; details: rhesus monkey, in vivo; how it was run: as §1
[12] = Tmax in monkey at 10 mg/kg,po by LC/MS/MS analysis; type: ADME, organism-based, Macaca mulatta; details: rhesus monkey, in vivo
[13] = Oral bioavailability in monkey at 10 mg/kg by LC/MS/MS analysis; type: ADME, organism-based, Macaca mulatta; details: rhesus monkey, in vivo; how it was run: as §1

remaining at 16 h [1]: 11%
Cmax [2]: 2150 ng/mL
AUC [3]: 2300 ng·h/mL
Tmax [4]: 0.5 h
bioavailability [5]: 74.4%
Cmax [6]: 10600 ng/mL
AUC [7]: 26000 ng·h/mL
Tmax [8]: 1 h
bioavailability [9]: 68.3%
Cmax [10]: 4510 ng/mL
AUC [11]: 8320 ng·h/mL
Tmax [12]: 1 h
bioavailability [13]: 29.9%
Structure (SMILES): CCOC(=O)[C@@H](F)ON1C(=O)N2C[C@H]1CC[C@H]2[S@@+](C)[O-]
